The term MIC denotes the smallest concentration in the dilution series that meets the test's criterion for growth inhibition.

Among the data in ChEMBL document CHEMBL1151472, “In vitro interactions between tacrolimus and azoles against Candida albicans determined by different methods” (2008) are Activity and MIC values, retold here.

Common to all, as to assay type: functional
In assay [1] the test system is Candida albicans. Kind of assay: Antimicrobial activity against azole-susceptible Candida albicans isolate CA14 assessed as log reduction in colony count at 1 ug/ml co-treated with calcineurin signaling inhibitor tacrolimus after 48 hrs by time killing test. The gist of the method: (§1)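 Time-kill was started at 10^5 CFU/ml, with 10 μg/ml FLC or 1 μg/ml ITR or VRC, alone or with 0.016 μg/ml FK506, and DMSO <1%, at 35°C. At 0, 6, 12, 24 and 48 h, aliquots were serially diluted and plated on Sabouraud agar, then counted after 48 h at 35°C. Triplicate means.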

For assay [2], the system named is Candida albicans. Put plainly: Antimicrobial activity against azole-susceptible Candida albicans isolate CA14 assessed as log reduction in colony count at 1 ug/ml co-treated with calcineurin signaling inhibitor tacrolimus after 48 hrs by XTT assay. The gist of the method:
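Time-kill assay starting at 10^5 CFU/ml with azole 1 μg/ml plus FK506 0.016 μg/ml at 35°C, with a drug-free control and DMSO <1%. At 48 h, a 100 μl aliquot was mixed with XTT-menadione (XTT 0.5 g/liter in Ringer's lactate, menadione 10 μM final) and incubated in the dark up to 2 h at 35°C. A492 was converted to CFU by standard curve (Y = 4.2610x + 4.2087).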
A general note: Tetrazolium assays rely on reduction of a dye to a coloured formazan, in cell work by metabolically active cells.

For assay [3], the system named is Candida albicans. Kind of assay: Antimicrobial activity against azole-resistant Candida albicans isolate CA10 assessed as log reduction in colony count at 1 ug/ml co-treated with calcineurin signaling inhibitor tacrolimus after 48 hrs by time killing test. The gist of the method: as §1
The test system of assay [4] is Candida albicans. Kind of assay: Antimicrobial activity against azole-resistant Candida albicans isolate CA10 assessed as log reduction in colony count at 1 ug/ml co-treated with calcineurin signaling inhibitor tacrolimus after 48 hrs by XTT assay. A digest of the protocol:
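Same time-kill setup (10^5 CFU/ml start, azole ± 0.016 μg/ml FK506, 35°C). At each time point, aliquots were mixed 1:1 with XTT (0.5 g/liter in Ringer's lactate) plus 10 μM menadione final. Incubation was in the dark for up to 2 h at 35°C, then formazan was read at 492 nm. OD was converted to CFU via a standard curve (Y = 4.2610x + 4.2087). Triplicate.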

For assay [5], the system named is Candida albicans. Put plainly: Antimicrobial activity against azole-susceptible Candida albicans isolate CA5 after 48 hrs by broth microdilution method. The conditions noted are these: isolate CA5, 48 h. A digest of the protocol: (§2)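 CLSI M27-A2 broth microdilution was run in RPMI 1640 (pH 7.0, 2% dextrose, 0.165 M MOPS). Inoculum was 2.5 × 10^3 CFU/ml, incubated 35°C for 48 h without shaking. Plates were read visually (0–5 scale) and at OD 492 nm. MIC80 = lowest concentration giving an 80% absorbance decrease vs drug-free control. Triplicate.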
On the technique in general: Dilution methods test growth across graded concentrations, often in twofold steps.

In assay [6] the test system is Candida albicans. Put plainly: Antimicrobial activity against azole-susceptible Candida albicans isolate CA8 after 48 hrs by broth microdilution method. The note with it: isolate CA8, 48 h. A digest of the protocol: as §2
The subject of assay [7] is Candida albicans. Put plainly: Antimicrobial activity against azole-susceptible Candida albicans isolate CA12 after 48 hrs by broth microdilution method. The note with it: isolate CA12, 48 h. A digest of the protocol: as §2
Assay [8] concerns Candida albicans. Kind of assay: Antimicrobial activity against azole-susceptible Candida albicans isolate CA14 after 48 hrs by broth microdilution method. The conditions noted are these: isolate CA14, 48 h. The gist of the method:
as §2

In assay [9] the test system is Candida albicans. Put plainly: Antimicrobial activity against azole-susceptible Candida albicans isolate CA129 after 48 hrs by broth microdilution method. The note with it: isolate CA129, 48 h. The gist of the method: as §2
Assay [10] has as its system Candida albicans. Put plainly: Antimicrobial activity against azole-resistant Candida albicans isolate CA10 after 48 hrs by broth microdilution method. The note with it: isolate CA10, 48 h. The gist of the method: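 Broth microdilution per CLSI M27-A2 in RPMI 1640 (pH 7.0, 2% dextrose, 0.165 M MOPS), final inoculum 2.5 × 10^3 CFU/ml; 35°C without shaking for 48 h. Read visually (0–5 scale) and by OD 492 nm; MIC80 = lowest concentration giving 80% drop in absorbance versus drug-free control. Triplicate.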

The subject of assay [11] is Candida albicans. Put plainly: Antimicrobial activity against azole-resistant Candida albicans isolate CA15 after 48 hrs by broth microdilution method. The conditions noted are these: isolate CA15, 48 h. A digest of the protocol: as §2
Assay [12] relates to Candida albicans. Kind of assay: Antimicrobial activity against azole-resistant Candida albicans isolate CA16 after 48 hrs by broth microdilution method. The conditions noted are these: isolate CA16, 48 h. A digest of the protocol:
as §2

For assay [13], the system named is Candida albicans. Kind of assay: Antimicrobial activity against azole-resistant Candida albicans isolate CA135 after 48 hrs by broth microdilution method. The note with it: isolate CA135, 48 h. The gist of the method:
as §2

Assay [14] deals with Candida albicans. Kind of assay: Antimicrobial activity against azole-resistant Candida albicans isolate CA137 after 48 hrs by broth microdilution method. The conditions noted are these: isolate CA137, 48 h. The gist of the method: as §2
For assay [15], the system named is Candida albicans. Put plainly: Antimicrobial activity against azole-susceptible Candida albicans isolate CA5 co-treated with calcineurin signaling inhibitor tacrolimus after 48 hrs by microdilution checkerboard technique. The note with it: isolate CA5, 48 h. The gist of the method: (§3)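 Checkerboard microdilution in MOPS-buffered RPMI 1640 (pH 7.0, 2% dextrose) with 2.5 × 10^3 CFU/ml for 48 h at 35°C. Final FK506 was 0.002–0.125 μg/ml. Azole finals were FLC 0.125–128 μg/ml, and ITR and VRC 0.008–8 μg/ml. MIC80 is an 80% OD492 decrease vs drug-free control. Interaction was scored by FICI (synergy ≤0.5, antagonism >4) and by ΔE from triplicates.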

The subject of assay [16] is Candida albicans. Put plainly: Antimicrobial activity against azole-susceptible Candida albicans isolate CA8 co-treated with calcineurin signaling inhibitor tacrolimus after 48 hrs by microdilution checkerboard technique. The note with it: isolate CA8, 48 h. The gist of the method:
as §3

In assay [17] the test system is Candida albicans. Put plainly: Antimicrobial activity against azole-susceptible Candida albicans isolate CA12 co-treated with calcineurin signaling inhibitor tacrolimus after 48 hrs by microdilution checkerboard technique. The note with it: isolate CA12, 48 h. The gist of the method: as §3
The test system of assay [18] is Candida albicans. Put plainly: Antimicrobial activity against azole-susceptible Candida albicans isolate CA14 co-treated with calcineurin signaling inhibitor tacrolimus after 48 hrs by microdilution checkerboard technique. The note with it: isolate CA14, 48 h. The gist of the method:
as §3

Assay [19] deals with Candida albicans. Kind of assay: Antimicrobial activity against azole-susceptible Candida albicans isolate CA129 co-treated with calcineurin signaling inhibitor tacrolimus after 48 hrs by microdilution checkerboard technique. The note with it: isolate CA129, 48 h. A digest of the protocol: as §3
Assay [20] relates to Candida albicans. Put plainly: Antimicrobial activity against azole-resistant Candida albicans isolate CA10 co-treated with calcineurin signaling inhibitor tacrolimus after 48 hrs by microdilution checkerboard technique. The conditions noted are these: isolate CA10, 48 h. The gist of the method: as §3
Assay [21] deals with Candida albicans. Put plainly: Antimicrobial activity against azole-resistant Candida albicans isolate CA15 cotreated with calcineurin signaling inhibitor Tacrolimus after 48 hrs by microdilution checkerboard technique. The conditions noted are these: isolate CA15, 48 h. The gist of the method:
as §3

For assay [22], the system named is Candida albicans. Put plainly: Antimicrobial activity against azole-resistant Candida albicans isolate CA16 cotreated with calcineurin signaling inhibitor Tacrolimus after 48 hrs by microdilution checkerboard technique. The conditions noted are these: isolate CA16, 48 h. The gist of the method:
as §3

In assay [23] the test system is Candida albicans. Put plainly: Antimicrobial activity against azole-resistant Candida albicans isolate CA135 cotreated with calcineurin signaling inhibitor Tacrolimus after 48 hrs by microdilution checkerboard technique. The conditions noted are these: isolate CA135, 48 h. The gist of the method:
as §3

The test system of assay [24] is Candida albicans. Put plainly: Antimicrobial activity against azole-resistant Candida albicans isolate CA137 cotreated with calcineurin signaling inhibitor Tacrolimus after 48 hrs by microdilution checkerboard technique. The conditions noted are these: isolate CA137, 48 h. The gist of the method:
as §3

Each structure is given as a SMILES string. Converted amounts (≈) assume the structure as drawn.

Regarding `CCC(C)n1ncn(-c2ccc(N3CCN(c4ccc(OCC5COC(Cn6cncn6)(c6ccc(Cl)cc6Cl)O5)cc4)CC3)cc2)c1=O` (configuration not stated) [ITRACONAZOLE], the Activity amounted to 2.13 with Candida albicans [1], 1.4 with Candida albicans [2], 2.12 with Candida albicans [3] and 2.46 in the assay with Candida albicans [4]. Also, the MIC against Candida albicans [5] turned out to be 0.031 µg/mL (≈ 0.0439 µM); in the assay on Candida albicans [6] it was 0.016 µg/mL (≈ 0.0227 µM); in the assay on Candida albicans [7] it was 0.063 µg/mL (≈ 0.0893 µM); against Candida albicans [8] it was 0.063 µg/mL (≈ 0.0893 µM); in the assay with Candida albicans [9], 0.063 µg/mL (≈ 0.0893 µM); against Candida albicans [10], 128 µg/mL (≈ 181 µM). Also, the MIC with Candida albicans [11] is 32 µg/mL (≈ 45.3 µM); with Candida albicans [12], 32 µg/mL (≈ 45.3 µM); in the assay on Candida albicans [13] it was 16 µg/mL (≈ 22.7 µM); against Candida albicans [14], 16 µg/mL (≈ 22.7 µM); in the assay on Candida albicans [15], 0.031 µg/mL; in the assay on Candida albicans [16], 0.008 µg/mL. Further, the MIC was found to be 0.031 µg/mL with Candida albicans [17]; 0.031 µg/mL in the assay with Candida albicans [18]; 0.031 µg/mL in the assay on Candida albicans [19]; 0.031 µg/mL in the assay with Candida albicans [20]; 0.063 µg/mL in the assay with Candida albicans [21]; 0.016 µg/mL with Candida albicans [22]. In addition, the results for the MIC in the assay with Candida albicans [23] and in the assay with Candida albicans [24] were 0.016 µg/mL and 0.063 µg/mL, respectively.
For the compound `C[C@@H](c1ncncc1F)[C@](O)(Cn1cncn1)c1ccc(F)cc1F` [VORICONAZOLE], the Activity is on record as 1.49 in the assay on Candida albicans [1], 2.15 in the assay with Candida albicans [3] and 2.26 with Candida albicans [4]. For the same compound, the MIC in the assay with Candida albicans [5] came to 0.016 µg/mL (≈ 0.0458 µM); with Candida albicans [6], 0.008 µg/mL (≈ 0.0229 µM); against Candida albicans [7] it was 0.031 µg/mL (≈ 0.0887 µM); against Candida albicans [8], 0.008 µg/mL (≈ 0.0229 µM); in the assay on Candida albicans [9] it was 0.016 µg/mL (≈ 0.0458 µM); with Candida albicans [10], 64 µg/mL (≈ 183 µM). The MIC in the assay with Candida albicans [11] was 8 µg/mL (≈ 22.9 µM); in the assay on Candida albicans [12], 8 µg/mL (≈ 22.9 µM); against Candida albicans [13], 8 µg/mL (≈ 22.9 µM); against Candida albicans [14] it was 8 µg/mL (≈ 22.9 µM); with Candida albicans [15], 0.016 µg/mL; in the assay on Candida albicans [16], 0.016 µg/mL. The MIC in the assay with Candida albicans [17] was 0.016 µg/mL; in the assay on Candida albicans [18], 0.008 µg/mL; with Candida albicans [19], 0.008 µg/mL; with Candida albicans [20] it was 0.008 µg/mL; in the assay on Candida albicans [21] it was 0.008 µg/mL; in the assay on Candida albicans [22], 0.008 µg/mL. The values for the MIC with Candida albicans [23] and in the assay on Candida albicans [24] were 0.016 µg/mL and 0.008 µg/mL, respectively.
